Data as given in ChEMBL document CHEMBL1275434, “In vitro evaluation of CBR-2092, a novel rifamycin-quinolone hybrid antibiotic: studies of the mode of action in Staphylococcus aureus” (Antimicrob Agents Chemother, 2008).
In brackets after ≈: the same amount, converted by molar mass. Activity calls are given as the source filed them. The calls are words filed in the database; no cut-off is given here.

Assays:
[1] = tested on: Staphylococcus aureus; test: Antimicrobial activity against Staphylococcus aureus CB815 harboring rpoB H481Y, gyrA […] and parC S80F mutant genes by broth microdilution method; format: functional
Method in brief: (§1)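 CLSI broth microdilution MIC in cation-adjusted Mueller-Hinton (MHII) broth supplemented with 0.002% (vol/vol) polysorbate 80, included to limit compound loss to plastic surfaces.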

[2] = tested on: Staphylococcus aureus; test: Antimicrobial activity against Staphylococcus aureus CB1952 harboring rpoB S486L, gyrA […], gyrA E88Q, gyrA G532S, parC S80F, parC E84L mutant genes selected after CBR-2092 exposure for 21 days by agar dilution method; format: functional; conditions: CB1952, 504 h
Method in brief: (§2)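 CLSI agar dilution MIC on MHII base medium against strains from multistep passage (up to 20–21 days) of parents with preexisting rifamycin and/or quinolone resistance.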

[3] = tested on: Staphylococcus aureus; test: Antimicrobial activity against Staphylococcus aureus CB811 harboring quinolone-resistant gyrA S84L mutant gene by broth microdilution method; format: functional; method in brief: as §1
[4] = tested on: Staphylococcus aureus; test: Antimicrobial activity against Staphylococcus aureus CB1881 harboring rpoB R484H mutant gene and L520 deficient gyrA gene by agar dilution method; format: functional
Method in brief: (§3)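 CLSI agar dilution MIC on MHII base medium against stepwise-passage isolates; passage was in MHII broth without polysorbate 80, daily at 37°C.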

[5] = tested on: Staphylococcus aureus; test: Antimicrobial activity against Staphylococcus aureus CB1326 harboring rpoB H481Y and gyrA S784F mutant genes selected after 0.2 ug/ml drug exposure by broth microdilution method; format: functional
Method in brief: (§4)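 CLSI broth microdilution MIC in cation-adjusted Mueller-Hinton (MHII) broth with 0.002% (vol/vol) polysorbate 80. Single-step mutants were selected on agar […], purified by drug-free passage, their phenotype re-verified, and resistance loci sequenced.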

[6] = tested on: Staphylococcus aureus; test: Antimicrobial activity against Staphylococcus aureus CB1883 harboring rpoB R484H mutant gene, L520 deficient gyrA gene, gyrA S84L mutant gene and R236 duplicated par C gene by agar dilution method; format: functional; method in brief: as §3
[7] = tested on: Staphylococcus aureus; test: Antimicrobial activity against Staphylococcus aureus CB1353 harboring rpoB H481Y, parC S80F, parE V458G and gyrA S84L mutant genes selected after 0.53 ug/ml drug exposure by broth microdilution method; format: functional
[8] = tested on: Staphylococcus aureus; test: Antimicrobial activity against rifampin-sensitive Staphylococcus aureus CB190 harboring rpoB A477V mutant gene by broth microdilution method; format: functional; method in brief: as §1
[9] = tested on: Staphylococcus aureus; test: Antimicrobial activity against rifampin-sensitive Staphylococcus aureus CB190 harboring rpoB Q468L mutant gene by broth microdilution method; format: functional; method in brief: as §1
[10] = tested on: Staphylococcus aureus; test: Antimicrobial activity against Staphylococcus aureus CB370 harboring rpoB H481Y mutant gene by agar dilution method; format: functional
Method in brief: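 CLSI agar dilution MIC with cation-adjusted Mueller-Hinton (MHII) agar as the base medium.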

[11] = tested on: Staphylococcus aureus; test: Antimicrobial activity against rifampin-sensitive Staphylococcus aureus CB190 harboring rpo BH481D mutant gene by broth microdilution method; format: functional; method in brief: as §1
[12] = tested on: Staphylococcus aureus; test: Antimicrobial activity against Staphylococcus aureus CB1947 harboring rpoB H481Y, gyrA S84L, E697 deficient gyrA, parC G167V mutant genes selected after CBR-2092 exposure for 20 days by agar dilution method; conditions: CB1947, 480 h
[13] = tested on: Staphylococcus aureus; test: Antimicrobial activity against Staphylococcus aureus CB1418 harboring rpoB H481Y and gyrA D705N mutant genes selected after 0.1 ug/ml drug exposure by broth microdilution method
[14] = Inhibition of Staphylococcus aureus wild-type RNA polymerase RpoB
Method in brief: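 Recombinant S. aureus σA RNA polymerase holoenzyme in a single-round transcription assay using the pGL2B-T7A1-G-less template. The 272-nucleotide G-less RNA product was quantified by gel electrophoresis. IC50 is the concentration halving the product formed without test agent.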

[15] = tested on: Staphylococcus aureus; test: Antimicrobial activity against Staphylococcus aureus CB190 by broth microdilution method; format: functional
[16] = tested on: Staphylococcus aureus; test: Inhibition of DNA synthesis in rifamycin-resistant Staphylococcus aureus CB370 harboring rpoB H481Y mutant gene assessed as decrease in [methyl-3H]thymidine incorporation at 0.5 ug/ml; format: functional, organism-based
Method in brief: (§5)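 Macromolecular synthesis time course in S. aureus, measuring incorporation of [methyl-3H]thymidine (DNA), [5,6-3H]uridine (RNA) or [2,3-3H]D-alanine (cell wall). At each time point, incorporation is expressed as percent of the DMSO-treated control culture. Incorporation at time zero is set to 100%.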

[17] = tested on: Staphylococcus aureus; test: Antimicrobial activity against Staphylococcus aureus CB1891 harboring […], parE P587S and parE F638V mutant genes by broth microdilution method
[18] = tested on: Staphylococcus aureus; test: Inhibition of cell wall synthesis in Staphylococcus aureus CB190 assessed as decrease in [2,3-3H]D-alanine incorporation at 0.5 ug/ml; format: functional, organism-based
[19] = tested on: Staphylococcus aureus; test: Inhibition of DNA synthesis in quinolone-resistant Staphylococcus aureus CB814 harboring gyrA S84L and parC S80F mutant genes assessed as decrease in [methyl-3H]thymidine incorporation at 0.5 ug/ml; format: functional, organism-based; method in brief: as §5
[20] = tested on: DNA gyrase subunit A (Staphylococcus aureus), P20831 [S84L]; test: Activity at Staphylococcus aureus wild-type GyrA S84L mutant
[21] = tested on: Staphylococcus aureus; test: Antimicrobial activity against Staphylococcus aureus CB1881 harboring rpoB R484H mutant gene and L520 deficient gyrA gene; format: functional
[22] = tested on: Staphylococcus aureus; test: Antimicrobial activity against Staphylococcus aureus CB1421 harboring rpoB H481Y, parC S80F and gyrA S84L mutant genes selected after 0.18 ug/ml drug exposure by broth microdilution method; format: functional; method in brief: as §4
[23] = tested on: Staphylococcus aureus; test: Activity at Staphylococcus aureus DNA topoisomerase 4 subunit ParC S80F mutant
[24] = tested on: Staphylococcus aureus; test: Antimicrobial activity against Staphylococcus aureus CB1953 harboring rpoB H481Y, gyrA S84L, gyrA V598I, parC S80F, parC R570H mutant genes selected after CBR-2092 exposure for 7 days by agar dilution method; format: functional; conditions: CB1953, 168 h; method in brief: as §2
[25] = tested on: Staphylococcus aureus; test: Antimicrobial activity against Staphylococcus aureus CB1884 by agar dilution method; format: functional; method in brief: as §3
[26] = tested on: Staphylococcus aureus; test: Activity at Staphylococcus aureus wild-type GyrA
Method in brief: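 Recombinant S. aureus gyrase (wild-type GyrA with His-tagged GyrB; 250 U per μg). SDS/proteinase K stop. Gel quantitation of linear cleavage product gave CC50, the mean of two or more assays.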

[27] = tested on: Staphylococcus aureus; test: Antimicrobial activity against Staphylococcus aureus CB1334 harboring rpoB H481Y, parC S80F,Q27H and gyrA S84L mutant genes selected after 0.8 ug/ml drug exposure by broth microdilution method; format: functional
[28] = tested on: Staphylococcus aureus; test: Inhibition of cell wall synthesis in quinolone-resistant Staphylococcus aureus CB814 harboring gyrA S84L and parC S80F mutant genes assessed as decrease in [2,3-3H]D-alanine incorporation at 0.5 ug/ml; format: functional, organism-based; method in brief: as §5
[29] = tested on: Staphylococcus aureus; test: Antimicrobial activity against Staphylococcus aureus CB370 harboring rifampin-resistant rpoB H481Y mutant gene by broth microdilution method; format: functional; method in brief: as §1
[30] = tested on: Staphylococcus aureus; test: Antimicrobial activity against Staphylococcus aureus CB814 harboring gyrA […] and parc S80F mutant genes by broth microdilution method; format: functional; method in brief: as §1
[31] = tested on: Staphylococcus aureus; test: Antimicrobial activity against rifampin-sensitive Staphylococcus aureus CB190 harboring rpoB D471Y mutant gene by broth microdilution method; format: functional; method in brief: as §1
[32] = tested on: Staphylococcus aureus; test: Antimicrobial activity against rifampin-sensitive Staphylococcus aureus CB190 harboring rpoB H472 mutant gene by broth microdilution method; format: functional; method in brief: as §1

With `CO[C@H]1/C=C/O[C@@]2(C)Oc3c(C)c(O)c4c(O)c(c(/C=N/N5CCC(N(C)C6([C@@H]7CCN(c8c(F)cn9c(=O)c(C(=O)O)cc(C%10CC%10)c9c8C)C7)CC6)CC5)c(O)c4c3C2=O)NC(=O)/C(C)=C\C=C\[C@H](C)[C@H](O)[C@@H](C)[C@@H](O)[C@@H](C)[C@H](OC(C)=O)[C@@H]1C` the MIC [1] was 1 µg/mL (≈ 0.83 µM), the MIC [2] was 4 µg/mL (≈ 3.32 µM) and the MIC [3] was 0.015 µg/mL (≈ 0.0124 µM). It also gave an MIC [4] of 0.25 µg/mL (≈ 0.207 µM), an MIC [5] of 0.5 µg/mL (≈ 0.415 µM) and an MIC [6] of 1 µg/mL (≈ 0.83 µM). It also gave an MIC [7] of 16 µg/mL (≈ 13.3 µM), an MIC [8] of 0.12 µg/mL (≈ 0.0996 µM) and an MIC [9] of 0.25 µg/mL (≈ 0.207 µM). The MIC [10] was 0.03 µg/mL (≈ 0.0249 µM), the MIC [11] was 0.25 µg/mL (≈ 0.207 µM) and the MIC [12] was 1 µg/mL (≈ 0.83 µM). It also gave an MIC [13] of 0.5 µg/mL (≈ 0.415 µM), an IC50 [14] of 0.034 µM and an MIC [15] of 0.015 µg/mL (≈ 0.0124 µM). For the same compound, the Activity [16] was “Active”, the MIC [17] was 0.03 µg/mL (≈ 0.0249 µM) and the Activity [18] was “Active”. The Activity [19] was “Active”, the CC50 [20] was greater than 150 µM and the Time [21] was 41 min. The MIC [22] was 1 µg/mL (≈ 0.83 µM), the CC50 [23] was 2.7 µM and the MIC [24] was 2 µg/mL (≈ 1.66 µM). For the same compound, the MIC [25] was 4 µg/mL (≈ 3.32 µM), the CC50 [26] was 1.5 µM and the MIC [27] was 8 µg/mL (≈ 6.64 µM). The Activity [28] was “Active”, the MIC [29] was 0.12 µg/mL (≈ 0.0996 µM) and the MIC [30] was 0.015 µg/mL (≈ 0.0124 µM). For the same compound, the MIC [31] was 0.25 µg/mL (≈ 0.207 µM) and the MIC [32] was 0.12 µg/mL (≈ 0.0996 µM).
